This is an account of results in ChEMBL document CHEMBL3407351, “Pyrido-imidazodiazepinones as a new class of reversible inhibitors of human kallikrein 7” (Eur J Med Chem, 2015).

Usually inhibition stands for the relative decrease from the control value, in per cent. One may read the IC50 as the midpoint of a concentration-inhibition curve. A lower IC50 goes with inhibition by little substance. What is called EC50 is the concentration needed to bring the measured effect to its halfway point. As a reminder, the Ki is a dissociation constant, usually derived from enzyme kinetics or from competition with a known ligand.

Experiment [1] addresses T1, Kallikrein-7 (Homo sapiens, UniProt P49862). In words: Inhibition of human KLK7 using Suc-Leu-Leu-Val-Tyr-AMC as substrate at 50 uM after 15 mins by fluorescence assay relative to control.
Target sequence in this assay (P49862 30-253 limits assumed): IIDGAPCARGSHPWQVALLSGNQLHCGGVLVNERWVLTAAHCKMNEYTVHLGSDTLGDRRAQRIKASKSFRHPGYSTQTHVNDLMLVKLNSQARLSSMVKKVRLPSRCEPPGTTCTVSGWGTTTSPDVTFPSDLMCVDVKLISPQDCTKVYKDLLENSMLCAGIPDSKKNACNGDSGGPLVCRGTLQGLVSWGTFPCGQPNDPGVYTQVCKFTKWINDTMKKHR
In experiment [2] the target is T1, Kallikrein-7. In words: Inhibition of human KLK7 using Suc-Leu-Leu-Val-Tyr-AMC as substrate after 15 mins by fluorescence assay. The method in brief: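 Recombinant KLK7 at 7.6 nM, final, with 40 µM Suc-LLVY-AMC in pH 8.0 buffer of 50 mM Tris-HCl, 0.01% Tween 20, 1 M NaCl, 2% DMSO. Enzyme preincubated 15 min with compound, then hydrolysis followed for 15 min at 37 °C, ex 360 / em 460 nm. Run in triplicate. Initial rates taken relative to untreated enzyme; IC50 fitted to hyperbolic or Hill equation.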
Target sequence in this assay (P49862 whole entry): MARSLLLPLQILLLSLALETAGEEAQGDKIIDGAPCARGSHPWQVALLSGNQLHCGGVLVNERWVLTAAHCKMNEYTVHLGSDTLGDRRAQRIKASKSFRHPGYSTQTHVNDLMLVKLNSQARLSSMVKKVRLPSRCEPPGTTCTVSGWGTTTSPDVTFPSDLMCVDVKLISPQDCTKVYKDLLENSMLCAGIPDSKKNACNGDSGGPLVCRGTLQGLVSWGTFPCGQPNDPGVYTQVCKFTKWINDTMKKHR

The next experiment has as its system HeLa. In words: Cytotoxicity against human HeLa cells assessed as cell death after 48 to 72 hrs by XTT assay. The class given is functional, cell-based. The method in brief:
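Cells seeded at 5000/well in DMEM with 10% FBS, penicillin and streptomycin, 37 °C, 5% CO2. Compounds in DMSO added 20 h later, final DMSO 1%; screened at 100 µM, then over a concentration range, at least three wells per condition. Absorbance read at 485 nm after 3 h, viability given relative to DMSO controls, EC50 taken as 50% cell death.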

Experiment [3] is described as follows: Cytotoxicity against human PC3 cells assessed as cell death after 48 to 72 hrs by XTT assay. It is filed as functional, cell-based, PC-3. The method in brief: (§1)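 Cells seeded at 5000 per well in DMEM with 10% FBS, penicillin and streptomycin (100 µg/mL each), 37°C, 5% CO2. Compound in DMSO added 20 h after seeding, 1% DMSO final, DMSO-only controls. At least three wells per condition. Viability relative to DMSO; EC50 = concentration giving 50% cell death.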
(In general: Tetrazolium assays rely on reduction of a dye to a coloured formazan, in cell work by metabolically active cells.)

In another experiment the test system is SW-620. Description: Cytotoxicity against human SW620 cells assessed as cell death after 48 to 72 hrs by XTT assay. It is filed as functional, cell-based. In outline:
as §1

The target in experiment [4] is T1, Kallikrein-7. Description: Reversible inhibition of human KLK7 using Suc-Leu-Leu-Val-Tyr-AMC as substrate preincubated for 15 to 60 mins followed by 40 fold dilution by fluorescence assay. The method in brief:
(§2)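 KLK7 preincubated with inhibitor, 50 µM where stated, for 15 and 60 min at pH 8.0 and 37 °C. Mixture then diluted 40-fold into buffer holding Suc-LLVY-AMC under the routine KLK7 conditions. Residual activity read fluorimetrically, ex 360 / em 460 nm, and compared with the uninhibited enzyme.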
Target sequence in this assay (P49862 30-253 limits assumed): as the sequence (P49862 30-253 limits assumed) above

The target of experiment [5] is T1, Kallikrein-7. Description: Competitive inhibition of human KLK7 using Suc-Leu-Leu-Val-Tyr-AMC as substrate by Lineweaver-Burk plot analysis.
Target sequence in this assay (P49862 whole entry): as the sequence (P49862 whole entry) above
For experiment [6], the target named is Kallikrein-5 (Homo sapiens) (UniProt Q9Y337). Description: Inhibition of human KLK5 using Boc-Val-Pro-Arg-AMC as substrate at 50 uM after 15 mins by fluorescence assay. In outline: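 KLK5 at 0.6 nM, final, with 100 µM Boc-VPR-AMC in pH 8.0 buffer of 50 mM Tris-HCl, 0.01% Tween 20, 150 mM NaCl, 2% DMSO. Compound at 50 µM preincubated 15 min with enzyme. Fluorescence then read 15 min at 37 °C, ex 360 / em 460 nm. Inhibition taken from initial rates versus untreated control.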
Sequence of Kallikrein-5 (Homo sapiens) (Q9Y337 whole entry): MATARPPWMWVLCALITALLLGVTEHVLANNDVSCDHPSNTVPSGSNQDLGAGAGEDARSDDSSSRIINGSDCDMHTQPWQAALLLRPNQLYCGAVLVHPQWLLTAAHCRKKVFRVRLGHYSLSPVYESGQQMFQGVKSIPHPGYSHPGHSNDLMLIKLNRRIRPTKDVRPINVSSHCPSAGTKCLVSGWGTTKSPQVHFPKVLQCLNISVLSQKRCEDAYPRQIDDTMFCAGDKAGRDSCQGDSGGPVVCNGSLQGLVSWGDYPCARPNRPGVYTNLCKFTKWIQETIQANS

In experiment [7] the target is T2, Kallikrein-8 (Homo sapiens) (UniProt O60259).
T2 sequence (whole entry): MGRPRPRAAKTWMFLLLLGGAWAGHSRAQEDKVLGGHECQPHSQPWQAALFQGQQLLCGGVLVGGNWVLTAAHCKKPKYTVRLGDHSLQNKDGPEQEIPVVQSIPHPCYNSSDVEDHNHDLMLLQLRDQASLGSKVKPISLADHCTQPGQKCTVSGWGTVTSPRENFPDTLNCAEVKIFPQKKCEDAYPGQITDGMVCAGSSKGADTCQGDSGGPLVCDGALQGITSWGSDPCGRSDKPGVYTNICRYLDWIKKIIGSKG
In words: Inhibition of human KLK8 using Boc-Val-Pro-Arg-AMC as substrate at 50 uM after 15 mins by fluorescence assay. The method in brief: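 KLK8 at 1 nM, final, with 100 µM Boc-VPR-AMC in pH 8.0 Tris-HCl buffer containing 0.01% Tween 20 and 2% DMSO. Compound at 50 µM preincubated with enzyme 15 min. Substrate hydrolysis then monitored 15 min at 37 °C, ex 360 / em 460 nm. Initial rates compared with the untreated enzyme.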

In experiment [8] the target is T3, Kallikrein-14 (Homo sapiens) (UniProt Q9P0G3).
T3 sequence (whole entry): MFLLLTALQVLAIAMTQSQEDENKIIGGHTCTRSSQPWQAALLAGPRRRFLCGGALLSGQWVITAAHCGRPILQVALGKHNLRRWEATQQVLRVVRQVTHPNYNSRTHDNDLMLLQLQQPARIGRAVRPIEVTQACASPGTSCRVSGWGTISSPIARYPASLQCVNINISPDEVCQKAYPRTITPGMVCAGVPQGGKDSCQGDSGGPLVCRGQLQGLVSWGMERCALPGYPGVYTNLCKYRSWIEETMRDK
Description: Inhibition of human KLK14 using Boc-Val-Pro-Arg-AMC as substrate at 50 uM after 15 mins by fluorescence assay. In outline:
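KLK14 at 0.2 nM, final, with 10 µM Boc-VPR-AMC in pH 8.0 buffer of 50 mM Tris-HCl, 0.01% Tween 20, 1 M NaCl, 2% DMSO. Compound at 50 µM preincubated 15 min with enzyme. Fluorescence then read 15 min at 37 °C, ex 360 / em 460 nm. Percent inhibition taken from initial rates relative to control.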

Experiment [9] has as its target T1, Kallikrein-7. Description: Reversible inhibition of human KLK7 using Suc-Leu-Leu-Val-Tyr-AMC as substrate at 50 uM preincubated for 15 mins followed by 40 fold dilution by fluorescence assay. The method in brief:
as §2
Target sequence in this assay (P49862 30-253 limits assumed): as the sequence (P49862 30-253 limits assumed) above

[10] abbreviates: Homo sapiens, HeLa, read-out: EC50.

SMILES strings stand for the structures. Calls of active or inactive are those of the source. The rule behind the calls is not given here.

The molecule `O=C1c2c(nc3ccccn23)N=C(c2ccc(Br)cc2)N[C@H]1Cc1ccccc1` yielded an inhibition against Kallikrein-7 [1] of less than 30%.

The molecule `Cc1ccc(C2=Nc3nc4ccccn4c3C(=O)[C@H](Cc3ccccc3)N2)c(C)c1` registered a 50% inhibitory concentration (IC50) against Kallikrein-7 [2] of 83.9 µM. The EC50 entry in the experiment on HeLa (hela) is “Not Active”; in experiment [3] (pc-3), “Not Active”; with SW-620 (Homo sapiens, SW-620, read-out: EC50), 67.8 µM.

In the case of `Nc1nc2ccccn2c1C(=O)[C@H](Cc1ccccc1)NC(=O)c1ccccn1`, the inhibition against Kallikrein-7 [1] is less than 30%.

The molecule `COc1cc(C2=Nc3nc4ccccn4c3C(=O)[C@H](Cc3ccccc3)N2)cc(OC)c1OC` came in with an IC50 at Kallikrein-7 [2] of 55.7 µM. Also, the results for the EC50 (in the experiment with HeLa (setting [10]); in [3] (pc-3); in the experiment on SW-620 (sw-620)) were 53.8 µM, “Not Active” and “Not Active”, respectively.

In the case of `Cc1ccccc1C1=Nc2nc3ccccn3c2C(=O)[C@@H](Cc2ccccc2)N1`, the IC50 against Kallikrein-7 [2] turned out to be 95.9 µM.

Molecule `COc1cccc(C2=Nc3nc4ccccn4c3C(=O)[C@H](Cc3ccccc3)N2)c1` had an inhibition on Kallikrein-7 [1] of less than 30%.

On to `COc1ccc(OC)c(C2=Nc3nc4ccccn4c3C(=O)[C@H](Cc3ccccc3)N2)c1`, for which the half-maximal inhibitory concentration (IC50) against Kallikrein-7 [2] stood at 80.9 µM. The EC50 in the experiment on HeLa (setting [10]) was 40 µM; in [3] (pc-3), “Not Active”; in the experiment on SW-620 (sw-620) it was “Not Active”.

Take `O=C1c2c(nc3ccccn23)N=C(c2ccc([N+](=O)[O-])cc2)N[C@H]1Cc1ccccc1`: the inhibition against Kallikrein-7 [1] is less than 30%.

Take `COc1ccc(C2=Nc3nc4ccccn4c3C(O)[C@H](Cc3ccccc3)N2)cc1OC` (some centres not stated): the inhibition on Kallikrein-7 [1] is less than 30%.

Regarding `Nc1nc2ccccn2c1C(=O)[C@H](Cc1ccccc1)NC(=O)c1ccc[nH]1`, the inhibition against Kallikrein-7 [1] is less than 30%.

For `COc1ccc(C(=O)N[C@@H](Cc2ccccc2)C(=O)c2c(N)nc3ccccn23)cc1OC`, on Kallikrein-7 [1], the inhibition is less than 30%.

Molecule `Cc1ccccc1C1=Nc2nc3ccccn3c2C(=O)[C@H](Cc2cccc3ccccc23)N1` yielded an inhibition on Kallikrein-7 [1] of less than 30%.

In turn, `CC(C)CC1=Nc2nc3ccccn3c2C(=O)[C@H](Cc2ccccc2)N1` came in with an inhibition against Kallikrein-7 [1] of less than 30%.

As for `COc1ccc(C2=Nc3nc4ccccn4c3C(=O)[C@H](Cc3ccccc3)N2)cc1`, on Kallikrein-7 [2], the IC50 worked out at 72 µM.

On Kallikrein-7 [1], `COc1ccc(C2=Nc3nc4ccccn4c3C(=O)[C@H](Cc3ccc(O)cc3)N2)cc1OC` displayed an inhibition of less than 30%.

The molecule `COc1ccc(C2=Nc3nc4ccccn4c3C(=O)[C@H](C)N2)cc1OC` registered an inhibition on Kallikrein-7 [1] of less than 30%.

Consider `Cc1ccccc1C(=O)N[C@@H](Cc1ccccc1)C(=O)c1c(N)nc2ccccn12`, for which the 50% inhibitory concentration (IC50) against Kallikrein-7 [2] is 135 µM.

Take `COc1ccc(C2=Nc3nc4ccccn4c3C(=O)[C@H](Cc3ccccc3)N2C)cc1OC`: at Kallikrein-7 [1], the inhibition was less than 30%.

Turning to `Nc1nc2ccccn2c1C(=O)[C@H](Cc1ccccc1)NC(=O)CCc1ccccc1`, the inhibition against Kallikrein-7 [1] is less than 30%.

On Kallikrein-7 [1], `Cc1ccccc1C1=Nc2nc3ccccn3c2C(=O)[C@H](COCc2ccccc2)N1` came in with an inhibition of less than 30%.

As to `Cc1ccccc1C1=Nc2nc3ccccn3c2C(=O)[C@H](Cc2ccccc2)N1`, the inhibition against Kallikrein-7 [1] is more than 30%. This molecule also showed a half-maximal inhibitory concentration (IC50) against Kallikrein-7 [2] of 57 µM. At Kallikrein-7 [4], the inhibition entry is “Active”. Besides, the inhibitory constant (Ki) on Kallikrein-7 [5] amounted to 50.6 µM. For the same molecule, the inhibition entry in experiment [6], in [7] and in experiment [8] was “inactive” each time.

At Kallikrein-7 [2], `COc1ccc(C2=Nc3nc4ccccn4c3C(=O)[C@H](Cc3ccccc3)N2)cc1OC` had a half-inhibitory concentration (IC50) of 33.5 µM. In addition, the inhibition constant Ki on Kallikrein-7 [5] was 27 µM. Also, the inhibition entry in experiment [6], in experiment [7] and in experiment [8] was “inactive” throughout. On Kallikrein-7 [9], the inhibition result is “Active”. The EC50 is 24.3 µM in the experiment on HeLa (setting [10]); 64.8 µM in experiment [3] (Homo sapiens, PC-3, read-out: EC50); “Not Active” in the experiment with SW-620 (sw-620).

Molecule `Nc1nc2ccccn2c1C(=O)[C@H](Cc1ccccc1)NC(=O)c1ccncc1` returned an inhibition at Kallikrein-7 [1] of less than 30%.

In the case of `O=C1c2c(nc3ccccn23)N=C(c2ccccc2O)N[C@H]1Cc1ccccc1`, the inhibition on Kallikrein-7 [1] is less than 30%.

On Kallikrein-7 [1], `O=C1c2c(nc3ccccn23)N=C(c2cccnc2)N[C@H]1Cc1ccccc1` displayed an inhibition of less than 30%.

`COc1ccc(C2=Nc3nc4ccccn4c3C(=O)[C@H](CO)N2)cc1OC` showed an inhibition at Kallikrein-7 [1] of less than 30%.

As for `Cc1ccccc1C1=Nc2nc3ccccn3c2C(=O)[C@H](C)N1`, at Kallikrein-7 [1], the inhibition is less than 30%.

In turn, `Nc1nc2ccccn2c1C(=O)[C@H](Cc1ccccc1)NC(=O)c1ccccc1` came in with an inhibition against Kallikrein-7 [1] of less than 30%.

The molecule `COc1ccc(C2=Nc3nc4ccccn4c3C(=O)[C@H](COCc3ccccc3)N2)cc1OC` showed an inhibition against Kallikrein-7 [1] of less than 30%.

On to `Cc1ccc(C2=Nc3nc4ccccn4c3C(=O)[C@H](Cc3ccccc3)N2)cc1`, for which, on Kallikrein-7 [2], it took 68 µM to reach half-maximal inhibition (IC50). In other words, the double-digit micromolar range.

Regarding `Cc1cccc(C2=Nc3nc4ccccn4c3C(=O)[C@H](Cc3ccccc3)N2)c1`, at Kallikrein-7 [1], the inhibition was less than 30%.

Molecule `O=C1c2c(nc3ccccn23)N=C(c2ccccc2)N[C@H]1Cc1ccccc1` came in with an inhibition against Kallikrein-7 [1] of less than 30%.

`O=C1c2c(nc3ccccn23)N=C(c2cccc(O)c2)N[C@H]1Cc1ccccc1` registered a concentration for half-maximal inhibition (IC50) against Kallikrein-7 [2] of 125 µM.

`O=C1c2c(nc3ccccn23)N=C(c2cc(O)ccc2O)N[C@H]1Cc1ccccc1` registered an inhibition against Kallikrein-7 [1] of less than 30%.

On Kallikrein-7 [1], `O=C1Nc2nc3ccccn3c2C(=O)[C@H](Cc2ccccc2)N1` had an inhibition of less than 30%.

In turn, `Nc1nc2ccccn2c1C(=O)[C@H](Cc1ccccc1)NC(=O)/C=C/c1ccccc1` yielded an inhibition against Kallikrein-7 [1] of less than 30%.

As to `COc1ccc(C2=Nc3nc4ccccn4c3C(=O)[C@H](Cc3ccc(OCc4ccccc4)cc3)N2)cc1OC`, the inhibition on Kallikrein-7 [1] is less than 30%.

With `COc1ccccc1C1=Nc2nc3ccccn3c2C(=O)[C@H](Cc2ccccc2)N1`, the inhibition at Kallikrein-7 [1] is less than 30%.

As for `Nc1nc2ccccn2c1C(=O)[C@H](Cc1ccccc1)NC(=O)Cc1ccccc1`, on Kallikrein-7 [2], the half-maximal inhibitory concentration (IC50) turned out to be 149 µM.
